Columns and labels:
A549 = test: Antiproliferative activity against human A549 cells after 72 hrs by SRB assay; type: functional, cell-based; settings: A549, 72 h
[1] = Antiproliferative activity against human KBVIN cells after 72 hrs by SRB assay; type: functional, cell-based
[2] = system: Human immunodeficiency virus 1; test: Antiviral activity against HIV1 NL4-3 infected in human MT4 cells assessed as inhibition of viral replication after 3 days by luciferase reporter gene assay; type: functional, organism-based
In short: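 MT4 cells (1 × 10^5 cells/mL) infected with HIV-1 NL4-3 Nanoluc-sec reporter virus at 50 TCID50/well alongside a range of compound concentrations (multicycle replication). Supernatants harvested on day 3 post-infection and read for secreted luciferase (Nano-Glo).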

[3] = Selectivity index, ratio of CC50 for human MT4 cells to IC50 for HIV1 NL4-3 infected in human MT4 cells; type: toxicity, cell-based; settings: read-out: Ratio CC50/IC50
In short: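 Selectivity index computed as CC50 (MT4 CytoTox-Glo, 3 days) divided by anti-HIV IC50 (NL4-3 Nanoluc-sec luciferase in MT4, day 3); SI below 5 regarded as no selective activity.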

KB = test: Antiproliferative activity against human KB cells after 72 hrs by SRB assay; type: functional, cell-based
MDA-MB-231 = test: Antiproliferative activity against human MDA-MB-231 cells after 72 hrs by SRB assay; type: functional, cell-based; settings: MDA-MB-231, 72 h
MCF7 = test: Antiproliferative activity against human MCF7 cells after 72 hrs by SRB assay; type: functional, cell-based; settings: MCF7, 72 h
[4] = Cytotoxicity against human MT4 cells assessed as reduction in cell viability after 3 days by cytoTox-Glo reagent based assay
[5] = Human immunodeficiency virus 1, NL4-3, MT4, 72 h, read-out: IC50

| Compound | IC50 (A549) | IC50 [1] | IC50 ([2]; mt4) | selectivity ratio [3] | IC50 (KB) | IC50 (MDA-MB-231) | IC50 (MCF7) | CC50 at 72 h [4] | IC50 [2, 5] |
| --- | --- | --- | --- | --- | --- | --- | --- | --- | --- |
| CO[C@@H]1O[C@@]2(C=C(C)C(=O)O2)C[C@@H]1[C@H]1CC[C@@]2(C)[C@@H]3CC[C@H]4C(C)(C)C(=O)C=C[C@@]45C[C@@]35CC[C@]12C | 9.1 µM | 5.7 µM | Not Active | < 5 | > 10 µM | > 10 µM | > 10 µM | – | – |
| CC1=C[C@@]2(C[C@H]([C@H]3CC[C@@]4(C)[C@@H]5CC[C@H]6C(C)(C)C(=O)C=C[C@@]67C[C@@]57CC[C@]34C)CO2)OC1=O | 8.2 µM | > 10 µM | – | – | > 10 µM | > 10 µM | > 10 µM | – | – |
| CO[C@H]1O[C@@]2(C=C(C)C(=O)O2)C[C@@H]1[C@H]1CC[C@@]2(C)[C@@H]3CC[C@H]4C(C)(C)C(=O)C=C[C@@]45C[C@@]35CC[C@]12C | > 10 µM | > 10 µM | Not Active | < 5 | > 10 µM | > 10 µM | > 10 µM | – | – |
| CC1(C)CC[C@]2(C)CC=C3[C@]4(C)CC[C@H]5C(C)(C)C(=O)CC[C@]5(C)[C@H]4CC[C@@]3(C)[C@@H]2C1 [TARAXERONE] | > 10 µM | > 10 µM | – | – | > 10 µM | > 10 µM | > 10 µM | – | – |
| CC(C)=CC(=O)CC(C(=O)O)[C@H]1CC[C@@]2(C)[C@@H]3CC[C@H]4C(C)(C)C(=O)C=C[C@@]45C[C@@]35CC[C@]12C (some centres undefined) | > 10 µM | > 10 µM | – | – | > 10 µM | > 10 µM | > 10 µM | – | – |
| CC1=C[C@@]2(C[C@H]([C@H]3CC[C@@]4(C)[C@@H]5CC[C@H]6C(C)(C)C(=O)C=C[C@]67C[C@]57CC[C@]34C)CO2)OC1=O | > 10 µM | > 10 µM | – | 5.8 | > 10 µM | > 10 µM | > 10 µM | 4.6 µM | 0.8 µM |
| CC(C)=CC(=O)C[C@@H](C)[C@H]1CC[C@@]2(C)[C@@H]3CC[C@H]4C(C)(C)C(=O)C=C[C@@]45C[C@@]35CC[C@]12C | > 10 µM | > 10 µM | – | – | > 10 µM | > 10 µM | > 10 µM | – | – |
| CO[C@H]1O[C@]2(C=C(C)C(=O)O2)C[C@@H]1[C@H]1CC[C@@]2(C)[C@@H]3CC[C@H]4C(C)(C)C(=O)C=C[C@]45C[C@]35CC[C@]12C | > 10 µM | > 10 µM | – | 5.3 | > 10 µM | > 10 µM | > 10 µM | 12.6 µM | 2.4 µM |
| CC(=O)O[C@H]1C(=O)[C@@]2(C)[C@H]([C@H](OC(=O)c3ccccc3)[C@]3(O)C[C@H](OC(=O)[C@H](O)[C@@H](NC(=O)c4ccccc4)c4ccccc4)C(C)=C1C3(C)C)[C@]1(OC(C)=O)CO[C@@H]1C[C@@H]2O [PACLITAXEL] | 0.0063 µM | 2.79 µM | – | – | – | 0.0081 µM | 0.0112 µM | – | – |
| CO[C@H]1O[C@]2(C=C(C)C(=O)O2)C[C@@H]1[C@H]1CC[C@@]2(C)[C@@H]3CC[C@H]4C(C)(C)C(=O)C=C[C@@]45C[C@@]35CC[C@]12C | 8.9 µM | 6.1 µM | – | – | > 10 µM | > 10 µM | 10 µM | – | – |
| CC(=O)/C=C1/C=C([C@H]2CC[C@@]3(C)[C@@H]4CC[C@H]5C(C)(C)C(=O)C=C[C@@]56C[C@@]46CC[C@]23C)C(=O)N1 | 9.4 µM | 6.9 µM | Not Active | < 5 | 8 µM | 10 µM | > 10 µM | – | – |
| Cc1cn([C@H]2C[C@H](N=[N+]=[N-])[C@@H](CO)O2)c(=O)[nH]c1=O [ZIDOVUDINE] | – | – | – | – | – | – | – | > 3.74 µM | – |
| CC(C)=CC(=O)C[C@@H](C)[C@H]1CC[C@@]2(C)[C@@H]3CC[C@H]4C(C)(C)C(=O)C=C[C@]45C[C@]35CC[C@]12C | > 10 µM | 8.4 µM | Not Active | < 5 | > 10 µM | > 10 µM | > 10 µM | – | – |

From ChEMBL document CHEMBL4145651, “Kleinhospitine E and Cycloartane Triterpenoids from Kleinhovia hospita” (J Nat Prod, 2018)
